Laboratory results: ChEMBL document CHEMBL1141568, “Malaria-infected mice are cured by oral administration of new artemisinin derivatives” (2008)

What was measured:
Type in all cases: functional
Plasmodium berghei [1] = assay: Antimalarial activity as survival time in Plasmodium berghei-infected NMRI mice (Mus musculus) at 10 mg/kg peroral dose three times daily; settings: route oral
Outline: (§1)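 P. berghei GFP ANKA, 2 × 10⁷ parasitized erythrocytes given intravenously to NMRI mice on day 0. Compound in 70/30 Tween 80/ethanol, diluted 10× with water, given orally at 10 mL/kg at 24, 48 and 72 h postinfection; n = 3 per group. Read-out is average survival in days after infection, with individual survival also given. Cure means no blood parasites by flow cytometry on day 30.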

Plasmodium berghei [2] = assay: Antimalarial survival activity in Plasmodium berghei infected NMRI mice (Mus musculus) at 30 mg/kg peroral dose (3x daily); settings: route oral; outline: as §1
Plasmodium berghei [3] = assay: Antimalarial survival activity in Plasmodium berghei infected NMRI mice (Mus musculus) at 30 mg/kg peroral dose; settings: route oral
Outline: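 NMRI mice were infected intravenously on day 0 with 2 × 10⁷ P. berghei GFP ANKA parasitized erythrocytes. One oral dose of 30 mg/kg was given 24 h postinfection in 70/30 Tween 80/ethanol diluted 10× with water, at 10 mL/kg; n = 3 per group. Read-out is average survival in days after infection.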

Plasmodium berghei [4] = assay: Reduced parasitemia in Plasmodium berghei infected NMRI mice (Mus musculus); design: concentration or dose not given beside the values
Outline: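 P. berghei GFP ANKA infection (2 × 10⁷ parasitized erythrocytes i.v., day 0) in NMRI mice, n = 3 per group. One oral dose of 1 × 30 mg/kg at 24 h postinfection, in Tween 80/ethanol 70/30 diluted 10× with water. Blood parasitemia on day 3 postinfection by flow cytometry, given as % suppression against untreated infected mice.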

Compound	Survival (Plasmodium berghei [1])	Survival (Plasmodium berghei [2])	Survival (Plasmodium berghei [3])	Activity (Plasmodium berghei [4])
C[C@H]1[C@@H](CC(O)(COC(=O)c2ccccc2)C[C@H]2O[C@@H]3O[C@]4(C)CC[C@H]5[C@H](C)CC[C@@H]([C@H]2C)[C@@]35OO4)O[C@@H]2O[C@]3(C)CC[C@H]4[C@H](C)CC[C@@H]1[C@@]24OO3 (stereo partly specified)	6 days	20.7 days	–	–
Cc1ccc(CNC(=O)C(C[C@H]2O[C@@H]3O[C@]4(C)CC[C@H]5[C@H](C)CC[C@@H]([C@H]2C)[C@@]35OO4)C[C@H]2O[C@@H]3O[C@]4(C)CC[C@H]5[C@H](C)CC[C@@H]([C@H]2C)[C@@]35OO4)cc1 (stereo partly specified)	–	–	10.3 days	99%
C[C@H]1[C@@H](CC(C[C@H]2O[C@@H]3O[C@]4(C)CC[C@H]5[C@H](C)CC[C@@H]([C@H]2C)[C@@]35OO4)=NNC(=O)c2ccncc2)O[C@@H]2O[C@]3(C)CC[C@H]4[C@H](C)CC[C@@H]1[C@@]24OO3	17.7 days	>=30 day	10 days	99.4%
COC(=O)c1ccc(CNC(=O)C(C[C@H]2O[C@@H]3O[C@]4(C)CC[C@H]5[C@H](C)CC[C@@H]([C@H]2C)[C@@]35OO4)C[C@H]2O[C@@H]3O[C@]4(C)CC[C@H]5[C@H](C)CC[C@@H]([C@H]2C)[C@@]35OO4)cc1 (stereo partly specified)	10 days	–	–	–
C[C@H]1[C@@H](CC(O)(COCc2ccncc2)C[C@H]2O[C@@H]3O[C@]4(C)CC[C@H]5[C@H](C)CC[C@@H]([C@H]2C)[C@@]35OO4)O[C@@H]2O[C@]3(C)CC[C@H]4[C@H](C)CC[C@@H]1[C@@]24OO3 (stereo partly specified)	14.7 days	>=30 day	10 days	99.2%
C[C@H]1[C@@H](CC(C[C@H]2O[C@@H]3O[C@]4(C)CC[C@H]5[C@H](C)CC[C@@H]([C@H]2C)[C@@]35OO4)C(=O)N[C@@H](C)c2ccc(F)cc2)O[C@@H]2O[C@]3(C)CC[C@H]4[C@H](C)CC[C@@H]1[C@@]24OO3 (stereo partly specified)	–	–	12.7 days	98.9%
C[C@H]1[C@@H](CC2(C[C@H]3O[C@@H]4O[C@]5(C)CC[C@H]6[C@H](C)CC[C@@H]([C@H]3C)[C@@]46OO5)COC3(CCS(=O)(=O)CC3)O2)O[C@@H]2O[C@]3(C)CC[C@H]4[C@H](C)CC[C@@H]1[C@@]24OO3	8.3 days	>=30 day	–	–
C[C@H]1[C@@H](CC2(C[C@H]3O[C@@H]4O[C@]5(C)CC[C@H]6[C@H](C)CC[C@@H]([C@H]3C)[C@@]46OO5)COC3(CCOCC3)O2)O[C@@H]2O[C@]3(C)CC[C@H]4[C@H](C)CC[C@@H]1[C@@]24OO3 (stereo partly specified)	15.7 days	>=30 day	9 days	99.5%
CNC(=O)N1CCC2(CC1)OCC(C[C@H]1O[C@@H]3O[C@]4(C)CC[C@H]5[C@H](C)CC[C@@H]([C@H]1C)[C@@]35OO4)(C[C@H]1O[C@@H]3O[C@]4(C)CC[C@H]5[C@H](C)CC[C@@H]([C@H]1C)[C@@]35OO4)O2 (stereo partly specified)	13.3 days	>=30 day	–	–
C[C@H]1[C@@H](CC(C[C@H]2O[C@@H]3O[C@]4(C)CC[C@H]5[C@H](C)CC[C@@H]([C@H]2C)[C@@]35OO4)C(=O)NCC2CCCCC2)O[C@@H]2O[C@]3(C)CC[C@H]4[C@H](C)CC[C@@H]1[C@@]24OO3 (stereo partly specified)	7 days	>=30 day	–	–
CCN(CC)C(=O)OCC(C[C@H]1O[C@@H]2O[C@]3(C)CC[C@H]4[C@H](C)CC[C@@H]([C@H]1C)[C@@]24OO3)C[C@H]1O[C@@H]2O[C@]3(C)CC[C@H]4[C@H](C)CC[C@@H]([C@H]1C)[C@@]24OO3 (stereo partly specified)	14 days	>=30 day	11.7 days	99.3%
C[C@H]1[C@@H](CC2(C[C@H]3O[C@@H]4O[C@]5(C)CC[C@H]6[C@H](C)CC[C@@H]([C@H]3C)[C@@]46OO5)COC3(CCC3)O2)O[C@@H]2O[C@]3(C)CC[C@H]4[C@H](C)CC[C@@H]1[C@@]24OO3 (stereo partly specified)	7 days	>=30 day	–	–
C[C@@H]1CC[C@H]2[C@@H](C)C(OC(=O)CCC(=O)[O-])O[C@@H]3O[C@]4(C)CC[C@@H]1[C@]32OO4.[Na+] (stereo partly specified)	–	7.2 days	7.6 days	92%
C[C@H]1[C@@H](CC2(C[C@H]3O[C@@H]4O[C@]5(C)CC[C@H]6[C@H](C)CC[C@@H]([C@H]3C)[C@@]46OO5)COCO2)O[C@@H]2O[C@]3(C)CC[C@H]4[C@H](C)CC[C@@H]1[C@@]24OO3 (stereo partly specified)	11 days	>=30 day	–	–
C[C@H]1[C@@H](CC(C[C@H]2O[C@@H]3O[C@]4(C)CC[C@H]5[C@H](C)CC[C@@H]([C@H]2C)[C@@]35OO4)c2nnc(-c3ccc(F)cc3)o2)O[C@@H]2O[C@]3(C)CC[C@H]4[C@H](C)CC[C@@H]1[C@@]24OO3 (stereo partly specified)	–	–	10 days	98.8%
C[C@H]1[C@@H](CC(C[C@H]2O[C@@H]3O[C@]4(C)CC[C@H]5[C@H](C)CC[C@@H]([C@H]2C)[C@@]35OO4)C(=O)NCC(C)(C)C)O[C@@H]2O[C@]3(C)CC[C@H]4[C@H](C)CC[C@@H]1[C@@]24OO3 (stereo partly specified)	6 days	27.7 days	–	–
Cc1noc(C(C[C@H]2O[C@@H]3O[C@]4(C)CC[C@H]5[C@H](C)CC[C@@H]([C@H]2C)[C@@]35OO4)C[C@H]2O[C@@H]3O[C@]4(C)CC[C@H]5[C@H](C)CC[C@@H]([C@H]2C)[C@@]35OO4)n1 (stereo partly specified)	–	–	13.7 days	98.9%
C[C@H]1[C@@H](CC2(C[C@H]3O[C@@H]4O[C@]5(C)CC[C@H]6[C@H](C)CC[C@@H]([C@H]3C)[C@@]46OO5)COC3(CCC(=O)CC3)O2)O[C@@H]2O[C@]3(C)CC[C@H]4[C@H](C)CC[C@@H]1[C@@]24OO3 (stereo partly specified)	16.3 days	>=30 day	8.3 days	99.6%
C[C@H]1[C@@H](CC(C[C@H]2O[C@@H]3O[C@]4(C)CC[C@H]5[C@H](C)CC[C@@H]([C@H]2C)[C@@]35OO4)C(=O)NCc2ccncc2)O[C@@H]2O[C@]3(C)CC[C@H]4[C@H](C)CC[C@@H]1[C@@]24OO3 (stereo partly specified)	7 days	11.3 days	–	–
CCOP(=S)(OCC)OCC(C[C@H]1O[C@@H]2O[C@]3(C)CC[C@H]4[C@H](C)CC[C@@H]([C@H]1C)[C@@]24OO3)C[C@H]1O[C@@H]2O[C@]3(C)CC[C@H]4[C@H](C)CC[C@@H]([C@H]1C)[C@@]24OO3 (stereo partly specified)	7.7 days	24.7 days	–	–
C[C@H]1[C@@H](CC(O)(COCC#CCOCc2ccc(F)cc2)C[C@H]2O[C@@H]3O[C@]4(C)CC[C@H]5[C@H](C)CC[C@@H]([C@H]2C)[C@@]35OO4)O[C@@H]2O[C@]3(C)CC[C@H]4[C@H](C)CC[C@@H]1[C@@]24OO3 (stereo partly specified)	–	–	6.3 days	88%
CCOC(=O)N1CCC2(CC1)OCC(C[C@H]1O[C@@H]3O[C@]4(C)CC[C@H]5[C@H](C)CC[C@@H]([C@H]1C)[C@@]35OO4)(C[C@H]1O[C@@H]3O[C@]4(C)CC[C@H]5[C@H](C)CC[C@@H]([C@H]1C)[C@@]35OO4)O2 (stereo partly specified)	14 days	>=30 day	8.7 days	99.6%
Cc1ccc(COCC(C[C@H]2O[C@@H]3O[C@]4(C)CC[C@H]5[C@H](C)CC[C@@H]([C@H]2C)[C@@]35OO4)C[C@H]2O[C@@H]3O[C@]4(C)CC[C@H]5[C@H](C)CC[C@@H]([C@H]2C)[C@@]35OO4)cc1 (stereo partly specified)	8 days	>=30 day	–	–
C[C@H]1[C@@H](CC2(C[C@H]3O[C@@H]4O[C@]5(C)CC[C@H]6[C@H](C)CC[C@@H]([C@H]3C)[C@@]46OO5)COC3(CCN(C(=O)c4ccccc4)CC3)O2)O[C@@H]2O[C@]3(C)CC[C@H]4[C@H](C)CC[C@@H]1[C@@]24OO3 (stereo partly specified)	15.7 days	–	10 days	99%
